Experiments:
Format in all cases: functional
CCRF-CEM = assay: Cytotoxicity against human CCRF-CEM cells assessed as cell growth at 10^-5 M after 48 hrs by SRB assay; conditions: read-out: Activity
Procedure, shortened: (§1)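 NCI 60 single-dose screen at 10^-5 M. Cells in RPMI 1640 with 5% FBS and 2 mM L-glutamine, preincubated 24 h at 37 °C/5% CO2. Drug from DMSO stock, then 48 h exposure. TCA fixation, SRB staining, absorbance at 515 nm. Result given as percent growth of treated cells relative to untreated control.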

SF-295 = assay: Cytotoxicity against human SF295 cells assessed as cell growth at 10^-5 M after 48 hrs by SRB assay; conditions: SF-295, 48 h, read-out: Activity
Procedure, shortened: (§2)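 NCI 60-panel single-dose primary screen at 10^-5 M. Cells are grown in RPMI 1640 with 5% FBS and 2 mM L-glutamine and preincubated 24 h at 37 °C. Drug exposure is 48 h. Cells are TCA-fixed, stained with SRB and absorbance is read at 515 nm. Results are reported as percent growth of treated cells versus untreated controls, corrected using time-zero plates.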

M14 = assay: Cytotoxicity against human M14 cells assessed as cell growth at 10^-5 M after 48 hrs by SRB assay; conditions: M14, 48 h, read-out: Activity; procedure, shortened: as §1
OVCAR-4 = assay: Cytotoxicity against human OVCAR4 cells assessed as cell growth at 10^-5 M after 48 hrs by SRB assay; conditions: OVCAR-4, 48 h, read-out: Activity; procedure, shortened: as §2
OVCAR-3 = assay: Cytotoxicity against human OVCAR3 cells assessed as cell growth at 10^-5 M after 48 hrs by SRB assay; conditions: OVCAR-3, 48 h, read-out: Activity; procedure, shortened: as §2
RXF 393 = assay: Cytotoxicity against human RXF393 cells assessed as cell growth at 10^-5 M after 48 hrs by SRB assay; conditions: RXF 393, 48 h, read-out: Activity; procedure, shortened: as §2
HOP-92 = assay: Cytotoxicity against human HOP92 cells assessed as cell growth at 10^-5 M after 48 hrs by SRB assay; conditions: HOP-92, 48 h, read-out: Activity; procedure, shortened: as §1
SK-OV-3 = assay: Cytotoxicity against human SKOV3 cells assessed as cell growth at 10^-5 M after 48 hrs by SRB assay; conditions: SK-OV-3, 48 h, read-out: Activity; procedure, shortened: as §2
SK-MEL-5 = assay: Cytotoxicity against human SK-MEL-5 cells assessed as cell growth at 10^-5 M after 48 hrs by SRB assay; conditions: SK-MEL-5, 48 h, read-out: Activity; procedure, shortened: as §2
HCC 2998 = assay: Cytotoxicity against human HCC2998 cells assessed as cell growth at 10^-5 M after 48 hrs by SRB assay; conditions: HCC 2998, 48 h, read-out: Activity; procedure, shortened: as §1
SF-268 = assay: Cytotoxicity against human SF268 cells assessed as cell growth at 10^-5 M after 48 hrs by SRB assay; conditions: SF-268, 48 h, read-out: Activity; procedure, shortened: as §2
MOLT-4 = assay: Cytotoxicity against human MOLT4 cells assessed as cell growth at 10^-5 M after 48 hrs by SRB assay; conditions: MOLT-4, 48 h, read-out: Activity; procedure, shortened: as §2
LOX IMVI = assay: Cytotoxicity against human LOXIMVI cells assessed as cell growth at 10^-5 M after 48 hrs by SRB assay; conditions: read-out: Activity; procedure, shortened: as §1
A549 = assay: Cytotoxicity against human A549 cells assessed as cell growth at 10^-5 M after 48 hrs by SRB assay; conditions: A549, 48 h, read-out: Activity; procedure, shortened: as §1
NCI-H226 = assay: Cytotoxicity against human NCI-H226 cells assessed as cell growth at 10^-5 M after 48 hrs by SRB assay; conditions: NCI-H226, 48 h, read-out: Activity; procedure, shortened: as §2
SK-MEL-28 = assay: Cytotoxicity against human SK-MEL-28 cells assessed as cell growth at 10^-5 M after 48 hrs by SRB assay; conditions: SK-MEL-28, 48 h, read-out: Activity; procedure, shortened: as §2
HL-60(TB) = assay: Cytotoxicity against human HL-60(TB) cells assessed as cell growth at 10^-5 M after 48 hrs by SRB assay; conditions: HL-60, 48 h, read-out: Activity
Procedure, shortened: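 NCI 60-panel single-dose screen. Cells were grown in RPMI 1640 with 5% FBS and 2 mM L-glutamine, preincubated 24 h, then exposed to compound at 10^-5 M (from DMSO stock) for 48 h at 37 °C, 5% CO2. Settled suspension cells were TCA-fixed and SRB-stained, with absorbance read at 515 nm. The value is percent growth of treated versus untreated control cells.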

OVCAR-5 = assay: Cytotoxicity against human OVCAR5 cells assessed as cell growth at 10^-5 M after 48 hrs by SRB assay; conditions: OVCAR-5, 48 h, read-out: Activity; procedure, shortened: as §2
MDA-MB-468 = assay: Cytotoxicity against human MDA-MB-468 cells assessed as cell growth at 10^-5 M after 48 hrs by SRB assay; conditions: MDA-MB-468, 48 h, read-out: Activity; procedure, shortened: as §2
CAKI-1 = assay: Cytotoxicity against human Caki1 cells assessed as cell growth at 10^-5 M after 48 hrs by SRB assay; conditions: CAKI-1, 48 h, read-out: Activity; procedure, shortened: as §1
IGROV-1 = assay: Cytotoxicity against human IGROV1 cells assessed as cell growth at 10^-5 M after 48 hrs by SRB assay; conditions: IGROV-1, 48 h, read-out: Activity; procedure, shortened: as §1
UO-31 = assay: Cytotoxicity against human UO31 cells assessed as cell growth at 10^-5 M after 48 hrs by SRB assay; conditions: UO-31, 48 h, read-out: Activity
Procedure, shortened: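 NCI primary single-dose screen at 10^-5 M. Cells grown in RPMI 1640 with 5% FBS and 2 mM L-glutamine, given 24 h before drug addition, then 48 h exposure at 37 °C, 5% CO2. Cells TCA-fixed, stained with SRB, read at 515 nm. Reported as percent growth of treated cells relative to untreated controls.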

SNB-19 = assay: Cytotoxicity against human SNB19 cells assessed as cell growth at 10^-5 M after 48 hrs by SRB assay; conditions: SNB-19, 48 h, read-out: Activity; procedure, shortened: as §2
SK-MEL-2 = assay: Cytotoxicity against human SK-MEL-2 cells assessed as cell growth at 10^-5 M after 48 hrs by SRB assay; conditions: SK-MEL-2, 48 h, read-out: Activity; procedure, shortened: as §2
RPMI-8226 = assay: Cytotoxicity against human RPMI8226 cells assessed as cell growth at 10^-5 M after 48 hrs by SRB assay; conditions: RPMI-8226, 48 h, read-out: Activity; procedure, shortened: as §2
HCT-116 = assay: Cytotoxicity against human HCT116 cells assessed as cell growth at 10^-5 M after 48 hrs by SRB assay; conditions: HCT-116, 48 h, read-out: Activity; procedure, shortened: as §1
MCF7 = assay: Cytotoxicity against human MCF7 cells assessed as cell growth at 10^-5 M after 48 hrs by SRB assay; conditions: MCF7, 48 h, read-out: Activity; procedure, shortened: as §1

SMILES: CCOC(=O)/C(C#N)=C\Nc1ccc2ncnc(Nc3ccccc3Cl)c2c1
- growth at 10 µM (CCRF-CEM): 93.1%
- growth at 10 µM (SF-295): 102%
- growth at 10 µM (M14): 119%
- growth at 10 µM (OVCAR-4): 124%
- growth at 10 µM (OVCAR-3): 95.3%
- growth at 10 µM (RXF 393): 91.7%
- growth at 10 µM (HOP-92): 70.4%
- growth at 10 µM (SK-OV-3): 107%
- growth at 10 µM (SK-MEL-5): 88.3%
- growth at 10 µM (HCC 2998): 117%
- growth at 10 µM (SF-268): 106%
- growth at 10 µM (MOLT-4): 86.2%
- growth at 10 µM (LOX IMVI): 93%
- growth at 10 µM (A549): 82.4%
- growth at 10 µM (NCI-H226): 116%
- growth at 10 µM (SK-MEL-28): 119%
- growth at 10 µM (HL-60(TB)): 95.3%
- growth at 10 µM (OVCAR-5): 90.1%
- growth at 10 µM (MDA-MB-468): 34.7%
- growth at 10 µM (CAKI-1): 45%
- growth at 10 µM (IGROV-1): 79.7%
- growth at 10 µM (UO-31): 66.7%
- growth at 10 µM (SNB-19): 94.5%
- growth at 10 µM (SK-MEL-2): 106%
- growth at 10 µM (RPMI-8226): 84.3%
- growth at 10 µM (HCT-116): 113%
- growth at 10 µM (MCF7): 110%

Reference: ChEMBL document CHEMBL2346534, “Design, synthesis and in vitro anti-proliferative activity of 4,6-quinazolinediamines as potent EGFR-TK inhibitors” (Eur J Med Chem, 2013)
